Two molecules from ChEMBL document CHEMBL1159325, “Pseudoirroratin A, a new cytotoxic ent-kaurene diterpene from Isodon pseudo-irrorata” (J Nat Prod, 2002) can be followed below.

Molecules are shown by their SMILES.

What all share (assay type): functional, cell-based
One assay concerns Lu1. In words: Cytotoxicity against human Lu1 cells by MTT assay. A digest of the protocol: (§1)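 Cytotoxicity was run on human cell lines (Lu1, SW626, LNCaP, KB, and the HOG.R5 reporter line derived from parental HOS cells) following a previously established protocol. Camptothecin served as the positive control, and results were expressed as IC50.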
In general terms: Tetrazolium dyes change colour on reduction, which living cells bring about.

The nature of assay [1]: Cytotoxicity against human HOG.R5 cells by MTT assay. A digest of the protocol:
as §1

The next assay has as its system LNCaP. In words: Cytotoxicity against human LNCAP cells by MTT assay. An outline of the steps:
as §1

A further assay relates to SW626. In words: Cytotoxicity against human SW626 cells by MTT assay. An outline of the steps:
as §1

Another assay concerns KB. The experiment in a line: Cytotoxicity against human KB cells by MTT assay. A digest of the protocol:
as §1

In the next assay the test system is HOS. In words: Cytotoxicity against human HOS cells by MTT assay.

Take `CC[C@@]1(O)C(=O)OCc2c1cc1n(c2=O)Cc2cc3ccccc3nc2-1` [CAMPTOTHECIN]: the IC50 (usually the point on the concentration scale where inhibition reaches its midpoint) in the assay with Lu1 stood at 28.7 nM; in assay [1], 28.7 nM; in the assay with LNCaP it was 86.1 nM; in the assay with SW626, 28.7 nM; in the assay on KB, 28.7 nM.

For `C=C1C(=O)[C@]23[C@H](O)C[C@@H]4C(C)(C)CCC[C@]45CO[C@](O)(C[C@@H]1[C@H]2O)[C@@H]53` [PSEUDOIRRORATIN A], the IC50 is 750 nM in the assay with Lu1; 2590 nM in the assay on LNCaP; 570 nM in the assay with SW626; 1440 nM with HOS; 2590 nM with KB.
